Experimental data taken from ChEMBL document CHEMBL4229432, “Synthesis and biological properties of aryl methyl sulfones” (Bioorg Med Chem, 2018).

Assays:
[1] = target: T1, Prostaglandin G/H synthase 1 (Ovis aries, UniProt P05979); experiment: Inhibition of ovine COX1 assessed as reduction in PGH2 production by enzyme immunoassay
T1 sequence (P05979 whole entry): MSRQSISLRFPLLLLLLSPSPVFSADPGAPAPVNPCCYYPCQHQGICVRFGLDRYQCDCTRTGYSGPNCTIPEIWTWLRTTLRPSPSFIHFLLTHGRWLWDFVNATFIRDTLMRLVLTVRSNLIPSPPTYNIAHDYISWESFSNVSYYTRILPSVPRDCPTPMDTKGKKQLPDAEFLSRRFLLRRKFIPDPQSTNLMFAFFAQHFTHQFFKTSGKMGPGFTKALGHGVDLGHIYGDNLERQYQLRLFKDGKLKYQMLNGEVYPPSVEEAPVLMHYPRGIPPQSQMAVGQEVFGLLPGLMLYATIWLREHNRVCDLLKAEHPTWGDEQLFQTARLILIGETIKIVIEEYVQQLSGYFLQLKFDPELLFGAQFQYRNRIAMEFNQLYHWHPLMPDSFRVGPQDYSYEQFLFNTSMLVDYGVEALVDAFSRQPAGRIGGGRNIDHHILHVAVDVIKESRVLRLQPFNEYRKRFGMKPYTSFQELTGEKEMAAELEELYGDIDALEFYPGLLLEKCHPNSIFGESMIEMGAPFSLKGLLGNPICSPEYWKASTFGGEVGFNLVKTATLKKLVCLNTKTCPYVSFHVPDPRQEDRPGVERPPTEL

Rattus norvegicus [2] = experiment: Antiinflammatory activity in Sprague-Dawley rat assessed as inhibition of carrageenan-induced paw edema at 70 mg/kg, po pretreated for 1 hr followed by carrageenan challenge and measured after 3 hrs by plethysmometer relative to control; format: functional
How it was run: (§1)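 Modified Winter's method in young adult male Sprague-Dawley rats (160-200 g, groups of six), starved 24 h. Oral dose given 1 h before subplantar injection of 0.1 mL 1% carrageenan in sterile pyrogen-free 0.9% NaCl. Paw volume measured by water displacement plethysmometry before and at 3 and 4 h. % inhibition vs controls; mean ± S.E.M.; unpaired one-tailed Student's t-test.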

Rattus norvegicus [3] = experiment: Toxicity in Sprague-Dawley rat at 70 mg/kg, po; format: organism-based; conditions: in vivo
Rattus norvegicus [4] = experiment: Antiinflammatory activity in Sprague-Dawley rat assessed as inhibition of carrageenan-induced paw edema at 70 mg/kg, po pretreated for 1 hr followed by carrageenan challenge and measured after 4 hrs by plethysmometer relative to control; format: functional; how it was run: as §1
Rattus norvegicus [5] = experiment: Ulcerogenicity in Sprague-Dawley rat assessed as gastric lessions at 70 mg/kg, po measured after 4 hrs; format: toxicity, organism-based; conditions: in vivo
How it was run: (§2)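 Male Sprague-Dawley rats, 180 ± 20 g, acclimatized one week, 3 per group. Oral dosing by feeding needle, adjusted to body weight; saline and carboxymethylcellulose served as controls. Killed 4 h after dosing; stomach opened along the greater curvature, rinsed with saline, and lesions scored under a magnifying glass.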

HT-29 = experiment: Growth inhibition of human HT-29 cells by MTT assay; format: cell-based
Rattus norvegicus [6] = experiment: Ulcerogenicity in Sprague-Dawley rat assessed as hyperemia at 70 mg/kg, po measured after 4 hrs; format: toxicity, organism-based; conditions: in vivo; how it was run: as §2
Mus musculus [7] = experiment: Analgesic activity in CD1 mouse assessed as inhibition of acetic acid-induced writhings at 70 mg/kg, po pretreated for 30 mins followed by acetic acid challenge for 5 mins and measured for 30 mins relative to control; format: functional
How it was run: (§3)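 Male Swiss CD1 mice, 4-5 weeks, 25 ± 5 g, acclimatized one week. Dose adjusted to body weight and given orally by feeding needle 30 min before i.p. acetic acid (25 mg/kg; 0.25 mL/25 g). NaCl solution served as control. […] Mean ± S.E.M., at least four mice; one-way ANOVA with Student-Newman-Keuls.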

Mus musculus [8] = experiment: Analgesic activity in CD1 mouse assessed as inhibition of acetic acid-induced writhings at 70 mg/kg, po pretreated for 30 mins followed by acetic acid challenge; format: functional, organism-based; conditions: TDE = time-dependent effect; how it was run: as §3
Mus musculus [9] = experiment: Analgesic activity in CD1 mouse assessed as inhibition of acetic acid-induced writhings at 20 mg/kg, po pretreated for 30 mins followed by acetic acid challenge for 5 mins and measured for 30 mins relative to control; format: functional; how it was run: as §3
Mus musculus [10] = experiment: Analgesic activity in CD1 mouse assessed as inhibition of acetic acid-induced writhings at 10 mg/kg, po pretreated for 30 mins followed by acetic acid challenge for 5 mins and measured for 30 mins relative to control; format: functional; how it was run: as §3

Row | SMILES | IC50 [1] [µM] | IC50 (HT-29) [µM] | inhibition in vivo at 70 mg/kg (Rattus norvegicus [2]) [%] | Activity (Rattus norvegicus [3]) | inhibition in vivo at 70 mg/kg (Rattus norvegicus [4]) [%] | Activity (Rattus norvegicus [5]) | Activity (Rattus norvegicus [6]) | inhibition in vivo at 70 mg/kg (Mus musculus [7]) [%] | inhibition (Mus musculus [8]) | inhibition in vivo at 20 mg/kg (Mus musculus [9]) [%] | inhibition in vivo at 10 mg/kg (Mus musculus [10]) [%]
1 | CS(=O)(=O)c1cccc(Oc2ccccc2)c1 | 4.89 | – | 27.8 | Non-Toxic | 25.4 | – | – | – | – | – | –
2 | CN1c2ccccc2Sc2ccc(CC(=O)O)cc21 [METIAZINIC ACID] | 6.23 | – | – | – | – | – | – | – | – | – | –
3 | COc1ccc2cc(S(C)(=O)=O)ccc2c1 | 0.04 | > 200 | 29.4 | Non-Toxic | 34.6 | Non-Toxic | Toxic | 60.1 | Tde | 56.2 | 49.3
4 | COc1ccc2c(c1)c(S(C)(=O)=O)c(C)n2C(=O)c1ccc(Cl)cc1 | 0.39 | > 200 | 29.9 | Non-Toxic | 32.5 | – | – | – | – | – | –
5 | CC(C)Cc1ccc(C(C)C(=O)O)cc1 (configuration not stated) [IBUPROFEN] | – | – | – | – | 23.9 | – | – | 66.7 | – | 53 | 48

Further compounds by falling IC50 [1], results first:

Row | IC50 [1] [µM] | IC50 (HT-29) [µM] | SMILES | inhibition in vivo at 70 mg/kg (Rattus norvegicus [2]) [%] | Activity (Rattus norvegicus [3]) | inhibition in vivo at 70 mg/kg (Rattus norvegicus [4]) [%] | Activity (Rattus norvegicus [5]) | Activity (Rattus norvegicus [6]) | inhibition in vivo at 70 mg/kg (Mus musculus [7]) [%] | inhibition (Mus musculus [8]) | inhibition in vivo at 20 mg/kg (Mus musculus [9]) [%] | inhibition in vivo at 10 mg/kg (Mus musculus [10]) [%]
6 | 7.02 | – | CC(C)Cc1ccc(S(C)(=O)=O)cc1 | 9.6 | Non-Toxic | 9.5 | – | – | – | – | – | –
7 | 5.29 | – | CS(=O)(=O)c1ccc(C(=O)c2ccc(Cl)cc2)cc1 | 14.9 | Non-Toxic | 18.9 | – | – | – | – | – | –
8 | 2.73 | – | CC(C(=O)O)c1cccc(Oc2ccccc2)c1 (configuration not stated) [FENOPROFEN] | – | – | – | – | – | – | – | – | –
9 | 1.36 | – | CN1c2ccccc2Sc2ccc(S(C)(=O)=O)cc21 | – | Non-Toxic | – | – | – | – | – | – | –
10 | 0.18 | > 200 | CS(=O)(=O)c1ccc(C(=O)c2ccoc2)cc1 | 27.6 | Non-Toxic | 25.9 | Non-Toxic | – | 64.9 | Tde | 50.5 | 45.9
11 | 0.11 | – | CC(C(=O)O)c1cccc(C(=O)c2ccccc2)c1 (configuration not stated) [KETOPROFEN] | – | – | – | – | – | – | – | – | –
